Experimental data from ChEMBL document CHEMBL5058577, “EUbOPEN Chemogenomics Library 2 (Multiplex)” (2022).

Tested on: HEK-293T
Test: Multiplex assay against HEK293T
Format: toxicity, cell-based
Settings: human
In short: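 Live cells were stained at seeding with Hoechst33342, BioTracker Green Microtubule Cytoskeleton Dye, MitoTracker Red and Annexin V Alexa Fluor 680. Following compound addition, they were imaged on a CQ1 microscope at 37°C and 5% CO2 and gated by CellPathfinder machine learning into Hoechst high-intensity objects or normal cells, with normal cells split into healthy, pyknosed or fragmented nuclei and pyknosed cells into mitotic or apoptotic. Tubulin, mitochondrial-mass and membrane-permeability phenotypes are per cents of healthy-nucleus cells.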

[1] = 12 h, 1 µM, compound concentration 1 uM, replicate 1
[2] = 12 h, 1 µM, compound concentration 1 uM, replicate 2
[3] = 12 h, 10 µM, compound concentration 10 uM, replicate 1
[4] = 12 h, 10 µM, compound concentration 10 uM, replicate 2
[5] = 24 h, 1 µM, compound concentration 1 uM, replicate 1
[6] = 24 h, 1 µM, compound concentration 1 uM, replicate 2
[7] = 24 h, 10 µM, compound concentration 10 uM, replicate 1
[8] = 24 h, 10 µM, compound concentration 10 uM, replicate 2
[9] = 48 h, 1 µM, compound concentration 1 uM, replicate 1
[10] = 48 h, 1 µM, compound concentration 1 uM, replicate 2
[11] = 48 h, 10 µM, compound concentration 10 uM, replicate 1
[12] = 48 h, 10 µM, compound concentration 10 uM, replicate 2

Which “Population Apoptotic (%)” value [1] does the source give for `Br.CS(=O)(=O)Nc1c(O)ccc2c1CCCC2C1=NCCN1` (configuration not stated) here?
The value was 40%.

What about the “Population Fragmented Nuclei (%)” value [1] of the same molecule?
Its value is 7%.

And the “Population Healthy Nuclei (%)” value [1]?
The value was 80%.

What about the “Population Hoechst High Intensity Objects (%)” value [1] of the same molecule?
Its value is 5%.

What about the “Population Membrane Permeable-Phenotype (%)” value [1] of the same molecule?
Its value is 0%.

What about the “Population Mitochondria Different-Phenotype (%)” value [1] of the same molecule?
The value was 45%.

What about the “Population Mitotic Cells (%)” value [1] of the same molecule?
Its value is 59%.

What about the “Population Normal (%)” value [1] of the same molecule?
Its value is 94%.

And the “Population Pyknosed Nuclei (%)” value [1]?
Its value is 12%.

And the “Population Tubulin-Different-Phenotype (%)” value [1]?
Its value is 26%.

What about the “Total Cell Count” value [1] of the same molecule?
Its value is 407.

What about the “Population Apoptotic (%)” value [2] of the same molecule?
The value was 43%.

What about the “Population Fragmented Nuclei (%)” value [2] of the same molecule?
The value was 5%.

And the “Population Healthy Nuclei (%)” value [2]?
The value was 81%.

What about the “Population Hoechst High Intensity Objects (%)” value [2] of the same molecule?
Its value is 8%.

What about the “Population Mitochondria Different-Phenotype (%)” value [2] of the same molecule?
The value was 52%.

What about the “Population Mitotic Cells (%)” value [2] of the same molecule?
The value was 56%.

And the “Population Normal (%)” value [2]?
Its value is 91%.

And the “Population Tubulin-Different-Phenotype (%)” value [2]?
The value was 18%.

What about the “Total Cell Count” value [2] of the same molecule?
Its value is 334.

What about the “Population Apoptotic (%)” value [3] of the same molecule?
Its value is 48%.

What about the “Population Fragmented Nuclei (%)” value [3] of the same molecule?
The value was 8%.

What about the “Population Healthy Nuclei (%)” value [3] of the same molecule?
The value was 76%.

What about the “Population Hoechst High Intensity Objects (%)” value [3] of the same molecule?
Its value is 12%.

What about the “Population Membrane Permeable-Phenotype (%)” value [3] of the same molecule?
The value was 0%.

And the “Population Mitochondria Different-Phenotype (%)” value [3]?
Its value is 60%.

And the “Population Mitotic Cells (%)” value [3]?
The value was 52%.

And the “Population Normal (%)” value [3]?
Its value is 87%.

What about the “Population Pyknosed Nuclei (%)” value [3] of the same molecule?
The value was 14%.

What about the “Population Tubulin-Different-Phenotype (%)” value [3] of the same molecule?
The value was 33%.

And the “Total Cell Count” value [3]?
The value was 381.

And the “Population Apoptotic (%)” value [4]?
The value was 55%.

What about the “Population Fragmented Nuclei (%)” value [4] of the same molecule?
The value was 6%.

And the “Population Healthy Nuclei (%)” value [4]?
Its value is 79%.

And the “Population Hoechst High Intensity Objects (%)” value [4]?
The value was 14%.

What about the “Population Mitochondria Different-Phenotype (%)” value [4] of the same molecule?
The value was 67%.

What about the “Population Mitotic Cells (%)” value [4] of the same molecule?
Its value is 44%.

What about the “Population Normal (%)” value [4] of the same molecule?
The value was 85%.

And the “Population Tubulin-Different-Phenotype (%)” value [4]?
Its value is 26%.

What about the “Total Cell Count” value [4] of the same molecule?
Its value is 292.

And the “Population Apoptotic (%)” value [5]?
The value was 38%.

And the “Population Fragmented Nuclei (%)” value [5]?
Its value is 10%.

And the “Population Healthy Nuclei (%)” value [5]?
The value was 79%.

And the “Population Hoechst High Intensity Objects (%)” value [5]?
Its value is 5%.

And the “Population Membrane Permeable-Phenotype (%)” value [5]?
Its value is 1%.

And the “Population Mitochondria Different-Phenotype (%)” value [5]?
Its value is 34%.

What about the “Population Mitotic Cells (%)” value [5] of the same molecule?
The value was 61%.

And the “Population Normal (%)” value [5]?
Its value is 94%.

What about the “Population Pyknosed Nuclei (%)” value [5] of the same molecule?
The value was 10%.

And the “Population Tubulin-Different-Phenotype (%)” value [5]?
Its value is 21%.

And the “Total Cell Count” value [5]?
Its value is 549.

And the “Population Apoptotic (%)” value [6]?
Its value is 55%.

What about the “Population Fragmented Nuclei (%)” value [6] of the same molecule?
The value was 6%.

And the “Population Healthy Nuclei (%)” value [6]?
Its value is 80%.

What about the “Population Hoechst High Intensity Objects (%)” value [6] of the same molecule?
The value was 8%.

What about the “Population Membrane Permeable-Phenotype (%)” value [6] of the same molecule?
Its value is 0%.

What about the “Population Mitochondria Different-Phenotype (%)” value [6] of the same molecule?
The value was 41%.

What about the “Population Mitotic Cells (%)” value [6] of the same molecule?
The value was 44%.

What about the “Population Normal (%)” value [6] of the same molecule?
The value was 91%.

And the “Population Pyknosed Nuclei (%)” value [6]?
Its value is 13%.

And the “Population Tubulin-Different-Phenotype (%)” value [6]?
The value was 17%.

What about the “Total Cell Count” value [6] of the same molecule?
The value was 387.

What about the “Population Apoptotic (%)” value [7] of the same molecule?
Its value is 30%.

What about the “Population Fragmented Nuclei (%)” value [7] of the same molecule?
Its value is 11%.

And the “Population Healthy Nuclei (%)” value [7]?
Its value is 75%.

What about the “Population Hoechst High Intensity Objects (%)” value [7] of the same molecule?
Its value is 6%.

What about the “Population Membrane Permeable-Phenotype (%)” value [7] of the same molecule?
Its value is 0%.

What about the “Population Mitochondria Different-Phenotype (%)” value [7] of the same molecule?
Its value is 40%.

What about the “Population Mitotic Cells (%)” value [7] of the same molecule?
The value was 69%.

And the “Population Normal (%)” value [7]?
Its value is 93%.

What about the “Population Pyknosed Nuclei (%)” value [7] of the same molecule?
Its value is 12%.

What about the “Population Tubulin-Different-Phenotype (%)” value [7] of the same molecule?
Its value is 23%.

What about the “Total Cell Count” value [7] of the same molecule?
The value was 451.

And the “Population Apoptotic (%)” value [8]?
The value was 34%.

And the “Population Healthy Nuclei (%)” value [8]?
Its value is 77%.

What about the “Population Hoechst High Intensity Objects (%)” value [8] of the same molecule?
Its value is 11%.

What about the “Population Mitochondria Different-Phenotype (%)” value [8] of the same molecule?
Its value is 46%.

What about the “Population Mitotic Cells (%)” value [8] of the same molecule?
Its value is 65%.

What about the “Population Normal (%)” value [8] of the same molecule?
Its value is 88%.

What about the “Population Pyknosed Nuclei (%)” value [8] of the same molecule?
The value was 10%.

What about the “Population Tubulin-Different-Phenotype (%)” value [8] of the same molecule?
Its value is 21%.

What about the “Total Cell Count” value [8] of the same molecule?
The value was 377.

And the “Population Apoptotic (%)” value [9]?
Its value is 12%.

What about the “Population Fragmented Nuclei (%)” value [9] of the same molecule?
The value was 14%.

And the “Population Healthy Nuclei (%)” value [9]?
Its value is 78%.

And the “Population Hoechst High Intensity Objects (%)” value [9]?
The value was 4%.

What about the “Population Membrane Permeable-Phenotype (%)” value [9] of the same molecule?
The value was 0%.

What about the “Population Mitochondria Different-Phenotype (%)” value [9] of the same molecule?
Its value is 20%.

And the “Population Mitotic Cells (%)” value [9]?
The value was 87%.

What about the “Population Normal (%)” value [9] of the same molecule?
Its value is 95%.

And the “Population Pyknosed Nuclei (%)” value [9]?
Its value is 7%.

What about the “Population Tubulin-Different-Phenotype (%)” value [9] of the same molecule?
The value was 14%.

What about the “Total Cell Count” value [9] of the same molecule?
Its value is 859.

What about the “Population Apoptotic (%)” value [10] of the same molecule?
Its value is 29%.

And the “Population Fragmented Nuclei (%)” value [10]?
Its value is 11%.

And the “Population Hoechst High Intensity Objects (%)” value [10]?
Its value is 6%.

What about the “Population Mitochondria Different-Phenotype (%)” value [10] of the same molecule?
The value was 22%.

And the “Population Mitotic Cells (%)” value [10]?
Its value is 70%.

What about the “Population Normal (%)” value [10] of the same molecule?
Its value is 93%.

And the “Population Pyknosed Nuclei (%)” value [10]?
Its value is 9%.

What about the “Population Tubulin-Different-Phenotype (%)” value [10] of the same molecule?
The value was 12%.

And the “Total Cell Count” value [10]?
The value was 532.

And the “Population Apoptotic (%)” value [11]?
Its value is 34%.

What about the “Population Fragmented Nuclei (%)” value [11] of the same molecule?
The value was 16%.

What about the “Population Healthy Nuclei (%)” value [11] of the same molecule?
The value was 76%.

And the “Population Hoechst High Intensity Objects (%)” value [11]?
The value was 4%.

And the “Population Membrane Permeable-Phenotype (%)” value [11]?
Its value is 1%.

What about the “Population Mitochondria Different-Phenotype (%)” value [11] of the same molecule?
The value was 22%.

What about the “Population Mitotic Cells (%)” value [11] of the same molecule?
The value was 65%.

What about the “Population Normal (%)” value [11] of the same molecule?
Its value is 95%.

And the “Population Pyknosed Nuclei (%)” value [11]?
Its value is 6%.

What about the “Population Tubulin-Different-Phenotype (%)” value [11] of the same molecule?
The value was 12%.

What about the “Total Cell Count” value [11] of the same molecule?
The value was 671.

What about the “Population Apoptotic (%)” value [12] of the same molecule?
The value was 48%.

What about the “Population Fragmented Nuclei (%)” value [12] of the same molecule?
The value was 14%.

What about the “Population Healthy Nuclei (%)” value [12] of the same molecule?
Its value is 79%.

What about the “Population Membrane Permeable-Phenotype (%)” value [12] of the same molecule?
The value was 0%.

And the “Population Mitochondria Different-Phenotype (%)” value [12]?
Its value is 27%.

And the “Population Mitotic Cells (%)” value [12]?
The value was 51%.

And the “Population Pyknosed Nuclei (%)” value [12]?
The value was 5%.

And the “Population Tubulin-Different-Phenotype (%)” value [12]?
The value was 11%.

And the “Total Cell Count” value [12]?
The value was 584.
